Measured values reported in paper PMC4009363 (Nature chemical biology, 2013).
Like-named read-outs stand apart in the source and are kept apart here.

How the values were obtained:
LSCe cells [1] = assay: LSCe cell co-culture cobblestone area; type: cell-based, mouse; details: for selective inhibition of LSCe cells relative to normal HSPCs: co-culture; for validated hit from the screen: inhibits LSCe cells relative to normal HSPCs, no significant stromal toxicity; for EC50: read-out: EC50 for LSCe cells in co-culture (cobblestone area formation), MLL-AF9 LSCe cells in co-culture with stroma
LSCe cells [2] = assay: Gene-expression profiling of LSCe cells with GSEA; type: cell-based, mouse; details: 5 μM, 6 hours, in suspension
In short: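 250,000 LSCe cells per sample exposed to test compound or DMSO (n = 5 and 2, respectively) for 6 h in suspension in IMDM, 10% FBS, 1% Pen-Strep. RNA extracted, amplified, and hybridized to Illumina MouseRef-8 v2.0 Expression BeadChips.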

[3] = tested on: patient-derived, primary human leukemia cells; assay: Human CAFC assay, patient-derived leukemia cells on MS-5 stroma; type: cell-based; details: lovastatin: treated 6 days, assessed at 5 weeks (2 weeks for FLT3-ITD)
In short: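 CD34-enriched cells from bone marrow/peripheral blood of AML patients (presentation or relapse) seeded on MS-5 mouse stroma (20,000/well, 96-well, plated 1 day earlier, 37°C/5% CO₂). Seeding density set for one cobblestone per control well at 5 weeks. Medium: α-MEM, 12.5% FCS, 12.5% horse serum, monothioglycerol, 1 µM hydrocortisone, 20 ng/ml human IL-3. Test compound added next day (0.2% DMSO final) for 6 days, then rinsed and refed; half media change at 3 weeks. Score: fraction of replicate wells with ≥6 tightly packed cells beneath stroma.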

[4] = tested on: dsRed+ LSCe cells and GFP+ HSPCs; assay: BMSC stromal pretreatment with admixed LSCe cells and HSPCs; type: cell-based, mouse; details: bone marrow stromal cells pretreated for 3 days
In short: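 Wild-type C57BL/6 BMSC monolayers (384-well) treated with test compound for 3 days at 33°C/5% CO₂, then rinsed twice with PBS. 1200 GFP⁺ HSPCs (UbiquitinC-GFP mice) and 1200 dsRed⁺ LSCe cells plated together onto them. 5 days later, wells imaged at 10x in dsRed and GFP channels; total cell area per channel per well quantified. Mean ± SEM of quadruplicates.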

normal HSPCs = assay: HSPC co-culture on primary bone marrow stromal cells; type: cell-based, mouse
In short: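 Normal mouse HSPCs (400 per well) were plated in 384-well format on primary CD105⁺ bone-marrow stromal cells and held at 33°C/5% CO₂. The stroma was isolated from GFP-transgenic or wild-type C57BL/6 mice by anti-CD105 magnetic-bead selection and grown 2–3 days at 33°C before use. Test compound was run at 8–12 concentrations in duplicate, with a cytotoxic control at 22 μM.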

[5] = tested on: OP9 or BMSC stromal cells; assay: Stromal toxicity screen; type: cell-based, mouse; details: stroma pretreatment
In short: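 OP9 (6,750/well) or primary BMSC (2,000/well) stromal cells plated in 384-well plates. After 24 h, test compound added at 8 concentrations; incubated 72 h at 37°C/5% CO₂. Viability read by CellTiter-Glo ATP luminescence. Toxicity called when mean signal fell 3 SD (BMSC) or 5 SD (OP9) below DMSO control at concentrations below 20 μM.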

[6] = tested on: LSCe cells on pretreated OP9 stroma; assay: Stromal pretreatment screen; type: cell-based, mouse
[7] = tested on: human AML cell lines (U937, THP-1, NOMO-1, SKM-1, NB4, and OCI-AML3); assay: Human AML cell line viability screen; type: cell-based; details: for EC50: Homo sapiens
LSCe cells [8] = assay: Mevalonate rescue of lovastatin treatment in LSCe/OP9 co-culture; type: cell-based, mouse; details: 2 mM mevalonate, 1 μM lovastatin, OP9 stroma
In short: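 GFP⁺ OP9 stroma (13,500 per well) was plated on gelatin-coated 96-well plates. After 24 h, 2,000 sorted mouse LSCe cells were added. About 24 h later, 2 mM mevalonolactone and/or 1 μM lovastatin were added together, at constant DMSO (0.2% final). After 3 days, medium was fully changed and reagents were re-added.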

AML = details: phase 1 clinical trial in AML; cited from earlier work
FLT3-mutated AML = details: cited from earlier work
[9] = tested on: dsRed+ LSCe cells and GFP+ HSPCs; assay: Admixed LSCe cells and HSPCs co-cultured with primary BMSCs, direct treatment; type: cell-based, mouse; details: 200 nM lovastatin, assessed 5 days later
In short: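 Primary BMSC monolayers from C57BL/6 mice plated in 384-well format. 3 days later, 800 dsRed⁺ LSCe cells and 1600 GFP⁺ HSPCs (UbiquitinC-GFP mice) added. Test compound or DMSO added 24 h later and incubated 5 days. Wells imaged in dsRed and GFP channels at 10x; total cell area per well quantified for each channel. Mean ± SEM of quadruplicates, two independent experiments.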

MOZ-TIF2 LSCe cells = assay: MOZ-TIF2 LSCe cell co-culture with BMSCs; type: cell-based; details: Mus musculus, BMSC, read-out: EC50, MOZ-TIF2 LSCe cells in co-culture
murine AML cell lines = assay: Murine myeloid cell line viability; type: cell-based; details: Mus musculus, 72 h, read-out: EC50 against murine AML cell lines
LSCe cells [10] = assay: Limiting dilution syngeneic transplantation of ex vivo treated LSCe co-cultures; design: species or system mouse; details: 500 to 10,000 LSCe cells, 24-hour ex vivo exposure to 5 μM lovastatin in co-culture with BMSCs
LSCe cells and HSPCs = details: mixed cultures exposed ex vivo 48 hours to 5 μM lovastatin; relative to DMSO
[11] = tested on: normal HSPC (CD34+ cells from umbilical cord blood); assay: Human CAFC assay, normal CD34+ cord blood cells on MS-5 stroma; type: cell-based; details: treated 6 days, assessed at 5 weeks

## CCC(C)(C)C(=O)O[C@H]1C[C@@H](C)C=C2C=C[C@H](C)[C@H](CC[C@@H]3C[C@@H](O)CC(=O)O3)[C@H]21 [simvastatin]
LSCe cells [1]
  selective inhibition of LSCe cells relative to normal HSPCs: selectively inhibited LSCe cells relative to normal HSPCs

## CC1=C(O)C(=O)C=C2C1=CC=C1[C@@]2(C)CC[C@@]2(C)[C@@H]3C[C@](C)(C(=O)O)CC[C@]3(C)CC[C@]12C [celastrol]
LSCe cells [1]
  validated hit from the screen: among the 155 validated hits

## CC1(C)C(C(=O)Nc2ccc(S(=O)(=O)c3ccc(NC(=O)C4C(C)(C)C4(C)C)cc3)cc2)C1(C)C [BRD7116]
LSCe cells [1]
  EC50: 200 nM
LSCe cells [2]
  transcriptional changes (GSEA): induced transcriptional changes consistent with myeloid differentiation
[3]
  activity against patient-derived primary human leukemia cells (cobblestone area formation): showed activity
[4]
  relative inhibition of LSCe cells and HSPCs on pretreated stroma: preferentially inhibited the LSCe cells compared to HSPCs
Normal HSPCs; co-cultured on primary BMSC stroma
  activity against normal HSPCs: limited activity
[5]
  stromal cell viability (CellTiter-Glo): without evidence of altered stromal cell viability
[6]
  change in stromal morphology: not accompanied by an obvious change in stromal morphology
[7]; at 20 μM
  inhibition of AML cell lines: ~ 50%

## CCCCc1ccc2[nH]c(NC(=O)OC)nc2c1 [parbendazole]
[7]; read-out: EC50, AML cell line viability
  EC50: < 625 nM

## COCc1c(C(C)C)nc(C(C)C)c(/C=C/[C@@H](O)C[C@@H](O)CC(=O)O)c1-c1ccc(F)cc1 [cerivastatin]
LSCe cells [1]
  selective inhibition of LSCe cells relative to normal HSPCs: selectively inhibited LSCe cells relative to normal HSPCs

## CC(O)(CCO)CC(=O)O (centres unmarked) [mevalonate]
LSCe cells [8]
  rescue of the anti-leukemia effects of lovastatin: fully rescued

## CC(C)n1c(/C=C/C(O)CC(O)CC(=O)O)c(-c2ccc(F)cc2)c2ccccc21 (centres unmarked) [fluvastatin]
LSCe cells [1]
  selective inhibition of LSCe cells relative to normal HSPCs: selectively inhibited LSCe cells relative to normal HSPCs

## C=C1C(=O)O[C@H]2[C@H]1CC/C(C)=C/CC[C@@]1(C)O[C@@H]21 [parthenolide]
LSCe cells [1]
  validated hit from the screen: among the 155 validated hits

## CC(C)c1nc(N(C)S(C)(=O)=O)nc(-c2ccc(F)cc2)c1/C=C/[C@@H](O)C[C@@H](O)CC(=O)O [rosuvastatin]
LSCe cells [1]
  selective inhibition of LSCe cells relative to normal HSPCs: selectively inhibited LSCe cells relative to normal HSPCs

## CC(C)c1c(C(=O)Nc2ccccc2)c(-c2ccccc2)c(-c2ccc(F)cc2)n1CC[C@@H](O)C[C@@H](O)CC(=O)O [atorvastatin]
LSCe cells [1]
  selective inhibition of LSCe cells relative to normal HSPCs: selectively inhibited LSCe cells relative to normal HSPCs

## CC[C@H](C)C(=O)O[C@H]1C[C@H](O)C=C2C=C[C@H](C)[C@H](CC[C@@H](O)C[C@@H](O)CC(=O)O)[C@H]21 [pravastatin]
LSCe cells [1]
  scoring in LSCe co-culture assay: did not score
AML
  anti-leukemia effect in patients: preliminary evidence of an anti-leukemia effect
FLT3-mutated AML
  scoring in model of FLT3-mutated AML: did not score

## Cc1c(C)c2c(c(C)c1O)CCC(C)(COc1ccc(CC3SC(=O)NC3=O)cc1)O2 (centres unmarked) [troglitazone]
[6]
  change in stromal morphology: dose-dependent adipocytic change in the stroma
[7]; concentrations as high as 35 μM
  sensitivity of AML cell lines: none of the AML cell lines tested was sensitive

## CC[C@H](C)C(=O)O[C@H]1C[C@@H](C)C=C2C=C[C@H](C)[C@H](CC[C@@H]3C[C@@H](O)CC(=O)O3)[C@H]21 [lovastatin]
LSCe cells [1]
  EC50: ~200 nM
[9]
  relative inhibition of admixed LSCe cells and HSPCs: selectively inhibited the dsRed^+ leukemia cells while sparing the GFP^+ HSPCs
[3]
  activity against patient-derived primary human leukemia cells (cobblestone area formation): inhibited cobblestone area formation for all 6 patient-derived AML samples
Normal HSPCs; concentrations as high as 20 μM, co-culture with BMSCs
  toxicity to normal HSPCs: no apparent toxicity
MOZ-TIF2 LSCe cells
  EC50: < 250 nM
Murine AML cell lines
  EC50: > 2000 nM
LSCe cells [10]
  leukemia development after transplantation: only one animal in the lovastatin group developed leukemia by 11.5 weeks
LSCe cells and HSPCs
  survival of transplanted mice: survived substantially longer
[7]; read-out: EC50 against human AML cell lines
  EC50: > 2000 nM
[11]
  inhibition of normal HSPC cobblestone area formation: no inhibition
